According to the RNAGym collection of RNA variant scans (doi:10.1126/science.aae0568):
This sample holds only a part of the variants without activity.

B1: tRNA (parent)
chain: GUUCCGUUGGCGUAAUGGUAACGCGUCUCCCUCCUAAGGAGAAGACUGCGGGUUCGAGUCCCGUACGGAACG

Variants of: B1
Assay: yeast fitness relative to wild type (ratio to wild type); higher = fitter; tRNA-Arg(CCU), competitive growth, 37 C, YPD
In short: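 Gene amplicons from the start population and from each of six end populations were read by 100-nucleotide paired-end sequencing. Those end populations came from pooled Saccharomyces cerevisiae strains carrying tRNA-Arg(CCU) gene variants at the native locus, competed in YPD at 37°C for 24 hours. Fitness relative to wild type was worked out from changes in genotype frequencies. Genotypes needed ≥ 100 starting reads, and estimates < 0.5 were set to 0.5.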

Compared with GUUCCGUUGGCGUAAUGGUAACGCGUCUCACUCCUAAGGGGAAGACUGCGGGUUCGAGUCCCGUACGGAACG [C30A A40G], GUUCCGUUGGCGUAAUGGUAACGCCUCUCCCUCCUAAGGAGAAGACUGCGGGUUCGAGUCCCGUACCGAACG [G25C G67C] is lower in yeast fitness: 0.979 for the first, 0.797 for the second.

GUUCCGUUGGCGUAAUAGUAACGCGUCUCCCUCCUAAGGAGAAGACUACGGGUUCGGGUCCCGUACGGAACG [G17A G48A A57G] and GUUCCGAUGGCGUAAUGGUAACGCGUCUCGCUCCUAAGGAGACGACUGCGGGUUCGUAUCCCGUACGGAACG [U7A C30G A43C A57U G58A] cannot be ordered by yeast fitness: ≤ 0.5 for the first, ≤ 0.5 for the second.

Compared with GUUCCGUCGGCGUAAUGGUAACGCGUCUCCCUCCUAAGGAGAAGACUGCGGGUUCGAGUGCCGUACGGAACG [U8C C60G], GUUCCGUUGGCGUAAUGGUAACGCGUCUCCCUCCUAAGGAGAAAACUGCGGGUUCGAGUCCCGUACGCAACG [G44A G68C] is higher in yeast fitness: 0.705 for the first, 0.764 for the second.

First: GUUCCGUUGGCGUAAUCGUAACGCGUCUCCCUCCUAAGCAGAAGACUGCGGGUUCGAGUCCCGUAUGGAUCG [G17C G39C C66U A70U]
Second: GUUCCGUUGGCGUAAUGGUAACGCGUCUCCCUCCUAAGGAAAAGACUGCGGGUUCGAGUCCCGUAGGGAACG [G41A C66G]
The yeast fitness of the first is lower: ≤ 0.5 for the first, 0.625 for the second.

First: GUUCCGUUGGCGUAAUGGUAACGCGUCUCUCUCCUAAGGAGAAGACUGCGGGUCCGCGUCCCGUACGGAACG [C30U U54C A57C]
Second: GUUCCGUUGGCGUAGUGGUAACGCGUCUCCCUCCUAAGGAGAAGAUUGCGGGUUCGAGUCCCGUACGGCACG [A15G C46U A69C]
The yeast fitness of the first is lower: ≤ 0.5 for the first, 0.835 for the second.

First: GUCCCGUUGGCGUAAUGGUAACGCGUCUCCCUCCUAAGGAGAAGAUUGCGGGUUCGAGUCCCGUACGGAACG [U3C C46U]
Second: GUUCCGUUGGCGUACUGGUAAGGCGUCUCCCUCCUAAGGAGAAGACUGCGGGUUCGCGUCCCCUAUGGAACG [A15C C22G A57C G63C C66U]
The yeast fitness of the first is higher: 0.892 for the first, ≤ 0.5 for the second.

First: GUUCCGUUGGCGUAAUGGCAACGCGUCUCCCUCCUAAGGAGAAGACUGCGGGUUCGAGUCCCGUUCGAAACG [U19C A65U G68A]
Second: GUUCCGUUGGCGUAAUGGUAACGCGUGUCCCUCCUAAGGAGAUGACUGCGGGUUCGGGUCCCGUACGGAACG [C27G A43U A57G]
The yeast fitness of the first is higher: 0.534 for the first, ≤ 0.5 for the second.

Compared with GUUCCGUUGGCGUAAUGGUAACGCGUCUCCCUCCUAAGGAGAAGACUCCGGGUUCGAGUCACGUUCGGAACG [G48C C61A A65U], GGUCCGUUGGCGUAAUGGUAACGCGUCUCCUUCCUAAGGAGAAGACUGCAGGUUCGAGUCGCGUAUGGUACG [U2G C31U G50A C61G C66U A69U] is lower in yeast fitness: 0.687 for the first, ≤ 0.5 for the second.

First: GUUCCGUUGGCGUAAUGGUAACGCGUCUCCCUCCUAAGGAGAUGACUGCGGGUUUGAGUCCCGUAUGGAACG [A43U C55U C66U]
Second: GUUCCGUUGGGGUAAUGGUAACGCGUCUCCCUCCUAAGGAGAAGACUGCGCGUUCGAGUCCCGUGCGGAACG [C11G G51C A65G]
The yeast fitness of the first is higher: 0.619 for the first, 0.616 for the second.

First: GUUCCGUUGGCGUAAUGGUAACGCGUCUACCUCCUAAGGAGAAGACUGCCGGUUCGAGUCCCGUACGGAUCG [C29A G50C A70U]
Second: GUUCUGUUGGCGUAAUGGUAACGCGUCUCCCUCCUGAGGAGAAGACUGCGGGUUCGAGUCCCGUACGGAACG [C5U A36G]
The yeast fitness of the first is lower: ≤ 0.5 for the first, 1 for the second.

GAUCCGUUAGCGUAAUGGUAACGCGUCUCCCUCUUAAGGAGAAGACUGGGGCUUUGAGUCCGGUACGGAACG [U2A G9A C34U C49G G52C C55U C62G] and GUUCCGUUGGCGUAAUCGUAACGCGUCUCCCUCCUAAGGAGAAGACUGGGGGUUCGAGUCACGUACGGAACG [G17C C49G C61A] cannot be ordered by yeast fitness: ≤ 0.5 for the first, ≤ 0.5 for the second.

Going from GUUCCGUUGGCGUAAUGGUAACGCGUCUCCCUCCUAAGGAGAAGACUGCGGGUUCGCGUCUCGUACGGAACG [A57C C61U] to GUUCCGUUGGCGGAAUGGUAACGCGUCUCCCUCCUAAGGAGAAGACUGCGGGUUCGAGUCCCGUACCGAACG [U13G G67C], the yeast fitness rises from 0.656 to 0.777.

Compared with GUUCCGUUGGCGUAAUGGUAACGCGUCUCCAUCCUUAGGAGAAGACUGCGGGUUCGAGUCCCGUACGGAACG [C31A A36U], GUUCGGCUGGCGUAAUGGUAACGCGGCUCCCUCCUAAGGAGAAGACUGCGGGUUCGAGUGCCGUACGGAACG [C5G U7C U26G C60G] is lower in yeast fitness: 0.705 for the first, ≤ 0.5 for the second.

Compared with GUUCCGUUGGCGUAAUGGUAACGCGUCUCCCUCCUACGGAGAACACUGCGGCUUCGAGCCCCGUAUGGAACG [A37C G44C G52C U59C C66U], GUUCCGUUGGCGUAAUGGUGACACGUCUCCCUGCUAAGGAGAAGACUGCGGGUUCGAGUCCCGUACGGAACG [A20G G23A C33G] is higher in yeast fitness: 0.574 for the first, 0.629 for the second.

Going from GUUCCGUUGGCGUAAUGGUAACGCGUCUUCUUCCUAAGGAGCAGACUGCGGGUUCGAGUCCCGUACGGCACG [C29U C31U A42C A69C] to GUUCCGUUGGCGUAAUGGUAACGCGUCUCCCUCCUAACGAGAAGACUGCGGGUUCGAGUCCCGUGCGGAACG [G38C A65G], the yeast fitness rises from 0.673 to 0.771.

Going from GUUCCGUCGGCGUAAUGGUAACGCGUCUCCCUCCUAAGGAGAAGACUGCGGGUUCAAGUCCCGUACGGAACG [U8C G56A] to GUUCCGUUGGCGUAAUGGUAACGCGUCUCACUCCUAAGGAGAAGACUGCGAACUCAAGUCGCGUACGGAACG [C30A G51A G52A U53C G56A C61G], the yeast fitness falls from 1.06 to ≤ 0.5.

Compared with GUUCCGUUCGCGUAAUGGUAACGCGUAUCCCUCCUAAGGAGAAGACUGCGGGUUUGAGUCCCGUACGGAACG [G9C C27A C55U], GUUACGAUGGCGUGAUCGUAACGCGUCUCCCUCCUAAGGAGAAGACUGCGGGUUCGAGUCUCGUACGGAACG [C4A U7A A14G G17C C61U] is higher in yeast fitness: ≤ 0.5 for the first, 0.543 for the second.

First: GUUCCGUUGGCGCAAUGGUAACGCGUCUCCCUCCUAUGGAGUAGACUGCGGGUUCGAGUCCCGUAAGGCACG [U13C A37U A42U C66A A69C]
Second: GUUCCGUUGGCGUAAUGGUACCGCGUCUCCCUCCUAAGGAGAAGACAGCGGGUUCGAGUCCCGUACGGAACG [A21C U47A]
The yeast fitness of the first is lower: ≤ 0.5 for the first, 0.85 for the second.

Compared with GUCCCGUUGGCGUAAUGGUAACGGGUCUCCCUCCUAAGGAGAAGACUGCCGGUUCGAGUCCCGUACGCAACG [U3C C24G G50C G68C], GUUCCGUUGGCGUAAUGGUAACGCGUCUCCCUCCUAAGGAGGAGACUGGGGGUCCGAGUCCCGUACGGAACG [A42G C49G U54C] is higher in yeast fitness: ≤ 0.5 for the first, 0.536 for the second.
